Assay results pooled from the literature.
Compare with care: the assays were run in different laboratories.
Read-out: cell growth or viability

For `CCCS(=O)(=O)Nc1ccc(F)c(C(=O)c2c[nH]c3ncc(Cl)cc23)c1F`, the EC50 was 0.03 µM (A-375).
`COc1ccc(C(=O)c2c[nH]c3ncc(-c4ccc(N5CCN(S(C)(=O)=O)CC5)nc4)cc23)cc1` gave a viability of 70.1% (MRC5; MTT; 10 µM; 48 h).
`CO[C@]1([C@@H]2CSC(=O)N2CCCO)C[C@H]2C[C@@H](CC[C@H](C)/C=C\C=C\CC/C(C)=C\C(=O)O2)O1` has an IC50 of greater than 50 µM (MDA-MB-231; MTT; 72 h).
The viability of `O=C(c1cccc(F)c1)c1c[nH]c2ncc(-c3ccc(N4CCNCC4)nc3)cc12` is reported as 66.2% (MRC5; MTT; 10 µM; 48 h).
`CCN1C(=O)SC[C@H]1[C@@]1(O)C[C@H]2C[C@@H](CC[C@H](C)/C=C\C=C\CC/C(C)=C\C(=O)O2)O1` gave an IC50 of 7.19 µM (MDA-MB-231; MTT; 72 h).
For `[Cl-].[Cl-].[Co+2]`, the IC50 was greater than 150 µM (BEL-7404; MTT; 48 h).
`N.N.[Cl][Pt][Cl]` gave a GI50 of 4.18 µM (MDA-MB-231; MTT; 72 h).
With `N.N.[Cl][Pt][Cl]` the EC50 was 1.2 µM (A-375; SRB).
The viability of `O=C(c1ccc(F)cc1)c1c[nH]c2ncc(-c3ccnc(N4CCOCC4)c3)cc12` is reported as 89.4% (MRC5; MTT; 10 µM; 48 h).
For `CO[C@]1([C@@H]2CSC(=O)N2C2CCCC2)C[C@H]2C[C@@H](CC[C@H](C)/C=C\C=C\CC/C(C)=C\C(=O)O2)O1`, the IC50 was 5.07 µM (MDA-MB-231; MTT; 72 h).
`O=C(c1ccc(F)cc1)c1c[nH]c2ncc(-c3ccc(N4CCOCC4)nc3)cc12` gave a viability of 68.1% (MRC5; MTT; 10 µM; 48 h).
`C/C1=C/C(=O)O[C@@H]2C[C@@H](CC[C@H](C)/C=C\C=C\CC1)O[C@@](O)([C@@H]1CSC(=O)N1)C2` has an IC50 of 4.19 µM (MDA-MB-231; MTT; 72 h).
`COc1cc2c(cc1OS(N)(=O)=O)CC[C@@H]1[C@@H]2CC[C@]2(C)[C@@H](OS(N)(=O)=O)CC[C@@H]12` has a GI50 of 0.29 µM (MDA-MB-231).
